PubChem BioAssay AID686939 (The Scripps Research Institute Molecular Screening Center, 2013)
In all, about 3,500 compounds went through this assay and about 1,400 (40%) were called active.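 Rule for the calls: active = activation above the solvent-only control well mean plus 3 SD, averaged across control plates (cut at about 5.2% in these data); inactive = the rest.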 So high a share suggests a set chosen from earlier hits. Only a sample is shown.

Experiment: nonselective transcriptional activators, VP16 reporter – cell-based, pG5luc, luminescence, high throughput, counter-screen for SMARCA2 (BRM) activator project (AID 686939)
Conditions: HEK293 GAL4-VP16 pG5luc reporter, luciferase luminescence; at 9.1 µM; hits give high values; scaled: DMSO wells 0%, SAHA wells 100%
How it was run: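 System: 293 cells carrying GAL4-VP16 plus UAS-luciferase reporter. Quantity: 2,500 transfected 293 cells per well. Incubation: 24 h exposure, 37 °C, 5% CO2, One-Glo 15 min RT. Technique: luciferase luminescence after One-Glo reagent addition. Benchmarks: DMSO and SAHA.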

Row | SMILES | activation
1 | COCC(C)n1c(SCc2ccc(C(=O)OC)o2)nc2ccccc2c1=O (stereo not drawn) | 2.22% (inactive)
2 | Cc1cc(C)c2nc(NC(=O)C3CCCO3)sc2c1 (stereo not drawn) | 7.97% (active)
3 | COc1ccc(/C=C/C(=O)Nc2ccc(C34CC5CC(CC(O)(C5)C3)C4)cc2)cc1OC | 16.6% (active)
4 | O=C(CSc1nc2ccccc2[nH]1)c1cccs1 | 13.1% (active)
5 | CC(=O)c1sc(N/N=C\c2ccc(C)cc2)nc1C | 6.19% (active)
6 | Cc1cc(C)n2nc(CNS(=O)(=O)c3c(F)c(F)c(F)c(F)c3F)nc2n1 | 1.55% (inactive)
7 | O=C(C1CCC1)N1CCN(S(=O)(=O)c2ccc([N+](=O)[O-])cc2)CC1 | 0.6% (inactive)
8 | CCC1CCC/C1=N\NC(=O)c1ccc(Cl)cc1 (stereo not drawn) | 0.4% (inactive)
9 | Cc1cc(C)c2nc3nc(C)cc(C)c3c(N)c2c1 | 3.96% (inactive)
10 | CN(C)CCNC(=O)c1ccc(Cl)c2cc3ccccc3nc12 | 10.7% (active)
11 | COc1ccc(S(=O)(=O)NC(C)C(=O)N2CCCCCC2)cc1 (stereo not drawn) | -0.22% (inactive)
12 | O=C(Nc1cc(=O)[nH]c2ncnn12)c1ccccc1Cl | 0.46% (inactive)
13 | Cc1cc(C(=O)NNC(=S)Nc2ccccc2C)cs1 | 8.68% (active)
14 | Cc1noc(C)c1/C=N/Nc1ccc2ccccc2n1 | 11.4% (active)
15 | CCC(C)N(C)C1CCN(C(=S)Nc2ccc(OC)cc2)CC1 (stereo not drawn) | 1.62% (inactive)
16 | CCCCCCOC(=O)NCC(O)c1ccccc1 (stereo not drawn) | 9.46% (active)
17 | Cn1c2ccc(F)cc2c2nnc(NN)nc21 | 0.75% (inactive)
18 | COc1ccc(-c2csc(Cc3nc(O)cs3)n2)cc1 | 19.6% (active)
19 | CC1CCCCN1C(=S)NCc1ccccc1 (stereo not drawn) | -0.22% (inactive)
20 | CC(=O)c1ccc(NC(=O)c2sc3nc4n(c(=O)c3c2C)CCCCC4)cc1 | 9.18% (active)
21 | Cc1ccc(-c2nc3ccc(Br)cn3c2Cc2ccccc2C(F)(F)F)cc1 | 7.09% (active)
22 | CCN(CC)CCNC(=O)c1ccc(NC(=O)c2cc(-c3ccncc3)nc3ccccc23)cc1 | 1.61% (inactive)
23 | COc1ccc(NC(=O)c2sccc2SCC#N)cc1 | 2.71% (inactive)
24 | CCCn1c(=O)c2ccccc2n2c(SCC(=O)/C(C#N)=C(\C)N)nnc12 | -0.93% (inactive)
25 | CC(C)CCNC(=O)c1ccc2c(Cl)c3c(nc2c1)CCC3 | 9.88% (active)
26 | Fc1ccc(/C=N/Nc2nc(-c3cccnc3)nc3ccccc23)cc1 | 8.57% (active)

Row | SMILES | activation
27 | Cc1nc(N=C(N)N)nc2c(C)cccc12 | 0.25% (inactive)
28 | Cc1ccc(F)c(NC(=O)CCc2ccccc2)c1 | 5.92% (active)
29 | COc1ccc(/C(N)=N/OC(=O)Oc2ccccc2)cc1 | -0.09% (inactive)
30 | CC(C)Cc1nnc(NC(=O)CCNC(=O)c2ccccc2Cl)s1 | -0.47% (inactive)
31 | O=c1c2c(nc3n1CCCCC3)sc1c(O)cccc12 | 6.75% (active)
32 | CCCC(=O)N1c2ccc(-c3csc(N)n3)cc2CC1C (stereo not drawn) | 13.6% (active)
33 | Cc1noc(C)c1S(=O)(=O)N(C)C[C@H]1Oc2c(NC(=O)Nc3ccc4c(c3)OCO4)cccc2C(=O)N([C@H](C)CO)C[C@@H]1C | 0.03% (inactive)
34 | CC1(C(=O)NS(=O)(=O)C2CC2)CCCN(C(=O)CSc2ccccc2)C1 (stereo not drawn) | -0.05% (inactive)
35 | Cc1cccc(-n2c(O)c(C=Nc3ccccc3N)c(=O)[nH]c2=O)c1 | 6.14% (active)
36 | O=C(Nc1ccc(F)cc1)c1cc2c(s1)CCCC2 | 10.8% (active)
37 | Cc1cc2oc3ccc(NCCC4CCCN4C)cc3c(=O)c2cc1C (stereo not drawn) | 6.3% (active)
38 | Cc1ccc(S(=O)(=O)c2c[nH]c3ccc(Cl)cc3c2=O)cc1 | -0.72% (inactive)
39 | COCn1c(COc2ccccc2)nc2ccccc21 | 3.98% (inactive)
40 | O=C(c1cc(-c2ccc(O)cc2)on1)N1CCOCC1 | 6.96% (active)
41 | CN(C)c1nc(=Nc2cccc(Cl)c2)ss1 | 1.47% (inactive)
42 | O=C(O)c1ccc(COc2c(F)c(F)cc(F)c2F)o1 | -0.39% (inactive)
43 | CCCCc1ccc(NC(=S)N2CCCC(CO)C2)cc1 (stereo not drawn) | 10.3% (active)
44 | Cc1cccc(CSc2ccc(-c3cccs3)nn2)c1 | 3.46% (inactive)
45 | CC(C)(C)C(=O)CSc1nc2ccccc2o1 | 5.87% (active)
46 | CCc1cc2c(=O)c(-c3ccon3)c(N)oc2cc1OC | 5.65% (active)
47 | Cc1nnc(NC(=O)Cn2c(=O)sc3ccccc32)s1 | 0.78% (inactive)
48 | CCCSC(=S)NC1CCS(=O)(=O)C1 (stereo not drawn) | -1.45% (inactive)
49 | CCC(=O)Nc1ccc2nn(-c3ccc(F)cc3)nc2c1 | 7.66% (active)
50 | O=C1Cc2cc(S(=O)(=O)Nc3cccc(F)c3)ccc2N1 | 1.09% (inactive)
51 | COc1cccc(OCCOc2cccc(/C=N/n3cnnc3)c2)c1 | 6.43% (active)
52 | CCOC(=O)C(C)n1cnc2c(nnn2-c2cccc(OC)c2)c1=O (stereo not drawn) | 4.04% (inactive)

Row | SMILES | activation
53 | Cc1ccccc1C#CC1=CC(=O)CC(C)(C)C1 | 1.83% (inactive)
54 | CCN(CC)C(=O)CSc1nnc(-c2cccc(OC)c2)o1 | 2.98% (inactive)
55 | Cc1ccc(-c2c(C)n([O-])c3c([n+]2=O)CCC3)cc1 | -0.96% (inactive)
56 | O=C(OCC(=O)c1cccs1)C1=COCCO1 | 7.73% (active)
57 | O=C(N[C@H]1CC[C@H](CC(=O)N2CCCCC2)O[C@@H]1CO)c1cccc(F)c1 | 0.09% (inactive)
58 | C=C1C(=O)[C@]23C[C@H]1CCC2[C@@]1(C)C(C[C@@H]3O)[C@](C)(C(=O)O)CC[C@@H]1O (stereo partly drawn) | 1.65% (inactive)
59 | C/C(CC(=O)NC(C)(C)C)=N\NC(=O)c1ccco1 | 1.25% (inactive)
60 | O=C(c1cc(-c2ccccc2O)on1)N1CCCC1 | 9.74% (active)
61 | COc1cc(CN2CCC(C(N)=O)CC2)ccc1OCc1ccccc1 | 8.4% (active)
62 | O=C(O)c1cccc(N=NN2CCCCCC2)c1 | 13.9% (active)
63 | Cn1cccc1/C=N/NC(=O)c1ccc(OC(F)(F)C(F)F)cc1 | 3.99% (inactive)
64 | Cc1ccsc1-c1nc(CSCC(=O)NCCN2CCCC2)c(C)o1 | 0.41% (inactive)
65 | CC(C)C[C@H]1CNC(=O)C(=O)N1C[C@H]1CCCN1C[C@H](Cc1ccc(O)cc1)N1C[C@H](CC(C)C)N(CC2CCCCCC2)C(=O)C1=O | 0.47% (inactive)
66 | CCN(CC)C(=O)c1sc2nc(-c3ccccc3)ccc2c1N | 11.2% (active)
67 | COc1ccc(Cn2c(C)c(C)c(C#N)c2NC(=O)Nc2ccc(F)cc2)cc1 | -0.19% (inactive)
68 | O=C(CCCc1ccccc1)NCc1ccccc1 | 2.83% (inactive)
69 | COC(=O)c1ccc(/C=C2/C(=O)Oc3ccccc32)cc1 | -0.16% (inactive)
70 | O=C(Cn1ncc(N2CCCC2)c(Br)c1=O)c1ccc(Cl)cc1 | 5.53% (active)
71 | NS(=O)(=O)c1ccccc1NC(=O)c1c(O)c2ccccc2[nH]c1=O | 14.3% (active)
72 | COc1ccc(N=C(C)c2sc3ccccc3c2O)cc1 | 6.57% (active)
73 | Cc1ccsc1C(=O)N/N=C/c1ccc([N+](=O)[O-])cc1 | 14.2% (active)
74 | COc1ccc(C(=O)Nc2ccc3c(c2)OCO3)cc1OC | 10.2% (active)
75 | COc1ccc(/C=N/NC(=O)c2cc(-c3cccc(C)c3)nc3ccccc23)cc1O | 7.74% (active)
76 | Cc1n[nH]c(=O)nc1N/N=C/c1cccs1 | 2.94% (inactive)
77 | C=CC(=O)OCCOCCOCCOCCOC(=O)C=C | 3.33% (inactive)
78 | CC(=O)Oc1ccc(C(=O)Nc2nccs2)cc1 | 5% (inactive)

Row | SMILES | activation
79 | N#Cc1ccccc1NC(=O)c1cccc(COc2ccc(Cl)cc2Cl)c1 | 21.9% (active)
80 | Cn1cc(/C=C/C(=O)N2CCCC(C(=O)c3ccc(C(F)(F)F)cc3)C2)cn1 (stereo not drawn) | 0.52% (inactive)
81 | CC(C)(C)NC(=O)C(CCc1ccccc1)n1c(=O)c(-c2ccccc2)nc2ccccc21 (stereo not drawn) | 0.34% (inactive)
82 | Cc1ccnc(NC(=O)C2CCN(S(=O)(=O)c3c(C)c(C)cc(C)c3C)CC2)c1 | 1.57% (inactive)
83 | COC(=O)Cc1nnn2c1[C@H](C)[C@H](c1ccccc1[N+](=O)[O-])OCC2 | 1.5% (inactive)
84 | O=C(c1cccs1)C1C(c2ccc(Br)cc2)NC(=S)NC1(O)C(F)(F)F (stereo not drawn) | 2.08% (inactive)
85 | CCOC(=O)c1c(C)[nH]c(C2=NNC(=NC(C)COC)SC2)c1C (stereo not drawn) | 8.27% (active)
86 | COC(=O)c1ccc(NCc2cc(O)ccc2O)cc1 | 5.14% (active)
87 | Cc1ccc(C(=O)Nc2nc3ccc(Cl)cc3s2)o1 | 7.07% (active)
88 | Cc1ccnc(Nc2nc3ccccc3s2)n1 | 3.74% (inactive)
89 | Cc1ccc(Nc2nc(Cl)c(C=O)s2)cc1 | 3.07% (inactive)
90 | COC(=O)c1sc(-c2ccc(C(C)(C)C)cc2)cc1NC(=O)/C=C/C(=O)O | 4.46% (inactive)
91 | COc1c(O)cc2oc(-c3ccc(O)c(O)c3)cc(=O)c2c1O | 12.4% (active)
92 | CCCCNC(=O)C1CCC(CNS(=O)(=O)c2ccc(NC(C)=O)cc2)CC1 (stereo not drawn) | 0.63% (inactive)
93 | COc1cc(/C=N/NC(=O)c2ccccc2)ccc1OS(=O)(=O)c1ccccc1 | 0.14% (inactive)
94 | COc1ccc2nc(/N=C(\N)NC(=O)Nc3ccccc3)nc(C)c2c1 | -0.04% (inactive)
95 | CCCn1nc(C(=O)Nc2ccc3nc(C)sc3c2)c2ccccc2c1=O | -0.78% (inactive)
96 | CN(C)S(=O)(=O)c1ccc2oc(SCC(=O)Nc3ccccc3F)nc2c1 | 13.2% (active)
97 | COc1cccc(-c2nc3cc(C)ccc3o2)c1 | 3.74% (inactive)
98 | COc1ccccc1C1=Nc2cccc3cccc(c23)N1 | 2.12% (inactive)
99 | CN1CCN(CCCNC(=O)c2ccc(/C=C3\Oc4ccccc4N(Cc4ccc(Cl)cc4)C3=O)cc2)CC1 | 2.16% (inactive)
100 | COc1ccc(C)cc1S(=O)(=O)N(CC(=O)Nc1cccc([N+](=O)[O-])c1)c1ccc(C)cc1 | -1.27% (inactive)
101 | CC1CCCCC1NC(=O)CN1CCC(O)(c2ccc3c(c2)OCO3)CC1 (stereo not drawn) | 4.35% (inactive)
102 | Cc1ccc(O)c(CNc2nc3ccccc3n2C)c1 | 1.49% (inactive)
103 | COc1ccc(CC2c3cc(OC)c(OC)cc3CC[N+]2(C)CCC(=O)OCCCCCOC(=O)CC[N+]2(C)CCc3cc(OC)c(OC)cc3C2Cc2ccc(OC)c(OC)c2)cc1OC (stereo not drawn) | 1.23% (inactive)
